In ChEMBL document CHEMBL2311328, “Molecular docking and synthesis of novel quinazoline analogues as inhibitors of transcription factors NF-κB activation and their anti-cancer activities” (2013):
Active and inactive are the calls of the source. No cut-off for these calls is given here.

Legend:
HepG2 [1] = assay: Inhibition of TNFalpha-induced NFkappaB (unknown origin)-dependent transcriptional activity expressed in human HepG2 cells at 0.1 to 10 uM incubated for 1 hr prior to TNFalpha induction measured after 6 hrs by dual-luciferase reporter gene assay; format: cell-based
Procedure, shortened: (§1)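 HepG2 cells in DMEM with 10% FBS were lipofectamine-transfected with 10 ng/well pGL4.32 NF-κB-Luc plus Renilla control. Compound in DMSO was given in fresh medium for 1 h at 37 °C, then TNFα (final 20 ng/ml) for 6 h. Cells were lysed in passive lysis buffer. Firefly light units were normalized to Renilla; one-way ANOVA.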

HepG2 [2] = assay: Inhibition of TNFalpha-induced NFkappaB (unknown origin)-dependent transcriptional activity expressed in human HepG2 cells at 1 uM incubated for 1 hr prior to TNFalpha induction measured after 6 hrs by dual-luciferase reporter gene assay; format: cell-based; procedure, shortened: as §1
HepG2 [3] = assay: Cytotoxicity against human HepG2 cells assessed as cellular growth at 50 uM incubated for 1 hr prior to TNF alpha stimulation measured after 48 hrs by SRB assay; format: functional
Procedure, shortened: (§2)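 HepG2 cells in DMEM with 10% FBS and penicillin/streptomycin were allowed to adhere 24 h, and a T0 plate was fixed. Compound was given for 1 h at 37 °C, with or without 20 ng/ml TNFα, then 48 h more. Cells were stained with 0.4% SRB for 30 min at RT, washed in 1% acetic acid, and solubilized in 10 mM Tris. OD read at 515 nm; one-way ANOVA.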

HepG2 [4] = assay: Cytotoxicity against human HepG2 cells assessed as cellular growth at 50 uM after 48 hrs by SRB assay in absence of TNFalpha; format: functional; procedure, shortened: as §2
LOX IMVI = assay: Cytotoxicity against human LOXIMVI cells after 48 hrs by SRB assay; format: functional
Procedure, shortened: (§3)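 Screened by the NCI Developmental Therapeutics Program in dose-response format. GI50 was determined by the sulforhodamine B protocol.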

SF-539 = assay: Cytotoxicity against human SF539 cells after 48 hrs by SRB assay; format: functional; settings: SF-539, 48 h; procedure, shortened: as §3
SF-268 = assay: Cytotoxicity against human SF268 cells after 48 hrs by SRB assay; format: functional; settings: SF-268, 48 h; procedure, shortened: as §3
786-0 = assay: Cytotoxicity against human 786-0 cells after 48 hrs by SRB assay; format: functional; settings: 786-0, 48 h; procedure, shortened: as §3
IGROV-1 = assay: Cytotoxicity against human IGROV1 cells after 48 hrs by SRB assay; format: functional; settings: IGROV-1, 48 h; procedure, shortened: as §3
UACC-62 = assay: Cytotoxicity against human UACC62 cells after 48 hrs by SRB assay; format: functional; settings: UACC-62, 48 h; procedure, shortened: as §3
T47D = assay: Cytotoxicity against human T47D cells after 48 hrs by SRB assay; format: functional; procedure, shortened: as §3
COLO 205 = assay: Cytotoxicity against human COLO205 cells after 48 hrs by SRB assay; format: functional; settings: COLO 205, 48 h; procedure, shortened: as §3
KM12 = assay: Cytotoxicity against human KM12 cells after 48 hrs by SRB assay; format: functional; settings: KM12, 48 h; procedure, shortened: as §3
U-251 = assay: Cytotoxicity against human U251 cells after 48 hrs by SRB assay; format: functional; settings: U-251, 48 h; procedure, shortened: as §3
[5] = Cytotoxicity against human SKOC3 cells after 48 hrs by SRB assay; format: functional; settings: SKOC3, 48 h; procedure, shortened: as §3
SNB-19 = assay: Cytotoxicity against human SNB19 cells after 48 hrs by SRB assay; format: functional; settings: SNB-19, 48 h; procedure, shortened: as §3
UACC-257 = assay: Cytotoxicity against human UACC257 cells after 48 hrs by SRB assay; format: functional; settings: UACC-257, 48 h; procedure, shortened: as §3
[6] = Cytotoxicity against human NCI-ADR-RES cells after 48 hrs by SRB assay; format: functional; procedure, shortened: as §3
M14 = assay: Cytotoxicity against human M14 cells after 48 hrs by SRB assay; format: functional; settings: M14, 48 h; procedure, shortened: as §3
Hs-578T = assay: Cytotoxicity against human Hs578T cells after 48 hrs by SRB assay; format: functional; procedure, shortened: as §3
TK-10 = assay: Cytotoxicity against human TK10 cells after 48 hrs by SRB assay; format: functional; settings: TK-10, 48 h; procedure, shortened: as §3
OVCAR-4 = assay: Cytotoxicity against human OVCAR4 cells after 48 hrs by SRB assay; format: functional; settings: OVCAR-4, 48 h; procedure, shortened: as §3
CAKI-1 = assay: Cytotoxicity against human Caki1 cells after 48 hrs by SRB assay; format: functional; settings: CAKI-1, 48 h; procedure, shortened: as §3
HCT-15 = assay: Cytotoxicity against human HCT15 cells after 48 hrs by SRB assay; format: functional; settings: HCT-15, 48 h; procedure, shortened: as §3
SK-MEL-28 = assay: Cytotoxicity against human SK-MEL-28 cells after 48 hrs by SRB assay; format: functional; settings: SK-MEL-28, 48 h; procedure, shortened: as §3
A498 = assay: Cytotoxicity against human A498 cells after 48 hrs by SRB assay; format: functional; settings: A498, 48 h; procedure, shortened: as §3
SN12C = assay: Cytotoxicity against human SN12C cells after 48 hrs by SRB assay; format: functional; procedure, shortened: as §3
HCC 2998 = assay: Cytotoxicity against human HCC2998 cells after 48 hrs by SRB assay; format: functional; settings: HCC 2998, 48 h; procedure, shortened: as §3
OVCAR-3 = assay: Cytotoxicity against human OVCAR3 cells after 48 hrs by SRB assay; format: functional; settings: OVCAR-3, 48 h; procedure, shortened: as §3
Malme-3M = assay: Cytotoxicity against human MALME-3M cells after 48 hrs by SRB assay; format: functional; procedure, shortened: as §3
MCF7 = assay: Cytotoxicity against human MCF7 cells after 48 hrs by SRB assay; format: functional; settings: MCF7, 48 h; procedure, shortened: as §3
SNB-75 = assay: Cytotoxicity against human SNB75 cells after 48 hrs by SRB assay; format: functional; settings: SNB-75, 48 h; procedure, shortened: as §3
SF-295 = assay: Cytotoxicity against human SF295 cells after 48 hrs by SRB assay; format: functional; settings: SF-295, 48 h; procedure, shortened: as §3
OVCAR-8 = assay: Cytotoxicity against human OVCAR8 cells after 48 hrs by SRB assay; format: functional; settings: OVCAR-8, 48 h; procedure, shortened: as §3
DU-145 = assay: Cytotoxicity against human DU145 cells after 48 hrs by SRB assay; format: functional; settings: DU-145, 48 h; procedure, shortened: as §3
SK-MEL-2 = assay: Cytotoxicity against human SK-MEL-2 cells after 48 hrs by SRB assay; format: functional; settings: SK-MEL-2, 48 h; procedure, shortened: as §3
EKVX = assay: Induction of apoptosis in TNFalpha-stimulated human EKVX cells at 1 uM incubated for 1 hr prior to TNFalpha stimulation measured after 18 hrs by TUNEL assay; format: functional, cell-based
Procedure, shortened: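 EKVX cells in RPMI 1640 with 10% FBS were grown on glass coverslips. Compound was given for 1 h at 37 °C, then 20 ng/ml TNFα for 18 h. Cells were fixed in 3.7% paraformaldehyde, treated with proteinase K for 30 min, then TUNEL-labelled with streptavidin-fluorescein plus DAPI. Scored by fluorescence microscopy.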

MDA-MB-231 = assay: Cytotoxicity against human MDA-MB-231 cells after 48 hrs by SRB assay; format: functional; settings: MDA-MB-231, 48 h; procedure, shortened: as §3
HCT-116 = assay: Cytotoxicity against human HCT116 cells after 48 hrs by SRB assay; format: functional; settings: HCT-116, 48 h; procedure, shortened: as §3
SW-620 = assay: Cytotoxicity against human SW620 cells after 48 hrs by SRB assay; format: functional; settings: SW-620, 48 h; procedure, shortened: as §3
MDA-MB-435 = assay: Cytotoxicity against human MDA-MB-435 cells after 48 hrs by SRB assay; format: functional; settings: MDA-MB-435, 48 h; procedure, shortened: as §3
UO-31 = assay: Cytotoxicity against human UO31 cells after 48 hrs by SRB assay; format: functional; settings: UO-31, 48 h; procedure, shortened: as §3
PC-3 = assay: Cytotoxicity against human PC3 cells after 48 hrs by SRB assay; format: functional; settings: PC-3, 48 h; procedure, shortened: as §3
BT-549 = assay: Cytotoxicity against human BT549 cells after 48 hrs by SRB assay; format: functional; settings: BT-549, 48 h; procedure, shortened: as §3
RXF 393 = assay: Cytotoxicity against human RXF393 cells after 48 hrs by SRB assay; format: functional; settings: RXF 393, 48 h; procedure, shortened: as §3

## Nc1ccc2ncnc(NCCc3ccc(Oc4ccccc4)cc3)c2c1
HepG2 [1]
  inhibition: Active

## c1ccc(CN2CCN(c3nc(-c4ccccc4)nc4ccccc34)CC2)cc1
HepG2 [2]
  inhibition: Active
HepG2 [3]
  Activity: 13.7%
HepG2 [4]
  Activity: 30.7%

## Oc1ccc(Br)cc1CN1CCN(c2ncnc3ccccc23)CC1
HepG2 [2]
  inhibition: Active
HepG2 [3]
  Activity: -29.9%
HepG2 [4]
  Activity: -22%

## c1ccc2c(NCCc3ccc4c(c3)OCO4)ncnc2c1
HepG2 [2]
  inhibition: Active
HepG2 [3]
  Activity: -28.1%
HepG2 [4]
  Activity: -20.1%

## c1ccc(-c2nc(NCCc3c[nH]c4ccccc34)c3ccccc3n2)cc1
LOX IMVI
  GI50: 2.2 µM
SF-539
  GI50: 2 µM
SF-268
  GI50: 4.6 µM
786-0
  GI50: 2.5 µM
IGROV-1
  GI50: 3.2 µM
HepG2 [1]
  inhibition: Active
UACC-62
  GI50: 2 µM
T47D
  GI50: 2.4 µM
COLO 205
  GI50: 2.2 µM
KM12
  GI50: 2.8 µM
U-251
  GI50: 3.2 µM
[5]
  GI50: 3.7 µM
SNB-19
  GI50: 5.1 µM
UACC-257
  GI50: 3.2 µM
[6]
  GI50: 2.6 µM
M14
  GI50: 2.6 µM
Hs-578T
  GI50: 3.4 µM
TK-10
  GI50: 2.8 µM
OVCAR-4
  GI50: 3.6 µM
CAKI-1
  GI50: 3.1 µM
HCT-15
  GI50: 2.5 µM
SK-MEL-28
  GI50: 6.2 µM
A498
  GI50: 2 µM
SN12C
  GI50: 3.9 µM
HCC 2998
  GI50: 2.1 µM
OVCAR-3
  GI50: 2.9 µM
HepG2 [2]
  inhibition: Active
Malme-3M
  GI50: 2.8 µM
MCF7
  GI50: 4.2 µM
HepG2 [3]
  Activity: -46.7%
SNB-75
  GI50: 5.9 µM
HepG2 [4]
  Activity: -35.3%
SF-295
  GI50: 2 µM
OVCAR-8
  GI50: 2.2 µM
DU-145
  GI50: 4.7 µM
SK-MEL-2
  GI50: 3 µM
EKVX
  Activity: Active
MDA-MB-231
  GI50: 3.1 µM
HCT-116
  GI50: 2.8 µM
SW-620
  GI50: 3 µM
MDA-MB-435
  GI50: 2.3 µM
UO-31
  GI50: 3 µM
PC-3
  GI50: 2.4 µM
BT-549
  GI50: 4.4 µM
RXF 393
  GI50: 1.9 µM

## c1ccc(-c2nc(NCCc3ccc4c(c3)OCO4)c3ccccc3n2)cc1
HepG2 [2]
  inhibition: Active
HepG2 [3]
  Activity: -46.8%
HepG2 [4]
  Activity: -30.7%
